How the values were obtained:
[1] = biological target: Insulin receptor (Homo sapiens) (UniProt P06213); test: Inhibition of INSR (unknown origin) at 1 uM relative to control; values are per cent of control
[2] = biological target: Mitogen-activated protein kinase kinase kinase kinase 4 (Homo sapiens) (UniProt O95819); test: Inhibition of MAP4K4 (unknown origin) at 1 uM relative to control; values are per cent of control
[3] = biological target: Mitogen-activated protein kinase kinase kinase kinase 1 (Homo sapiens) (UniProt Q92918); test: Inhibition of HPK1 (unknown origin) at 1 uM relative to control; values are per cent of control
[4] = biological target: Ephrin type-A receptor 4 (Homo sapiens) (UniProt P54764); test: Inhibition of EPHA4 (unknown origin) at 1 uM relative to control; values are per cent of control
[5] = biological target: Cyclin-dependent kinase 4/cyclin D1 (Homo sapiens) (UniProt P11802+P24385); test: Inhibition of CDK4-cyclinD1 (unknown origin) at 1 uM relative to control; values are per cent of control
[6] = biological target: Cyclin-dependent kinase 2 (Homo sapiens) (UniProt P24941); test: Inhibition of CDK2 (unknown origin) at 1 uM relative to control; values are per cent of control
[7] = biological target: Cyclin-dependent kinase 2/cyclin E1 (Homo sapiens, UniProt P24941); test: Inhibition of CDK2/Cyclin-E (unknown origin) using maltose binding protein as substrate by HTRF assay; type: protein-complex assay
[8] = biological target: T1, Serine/threonine-protein kinase PLK4 (Homo sapiens) (UniProt O00444); test: Inhibition of PLK4 (unknown origin) at 1 uM relative to control; conditions: values are per cent of control
T1 sequence (whole entry): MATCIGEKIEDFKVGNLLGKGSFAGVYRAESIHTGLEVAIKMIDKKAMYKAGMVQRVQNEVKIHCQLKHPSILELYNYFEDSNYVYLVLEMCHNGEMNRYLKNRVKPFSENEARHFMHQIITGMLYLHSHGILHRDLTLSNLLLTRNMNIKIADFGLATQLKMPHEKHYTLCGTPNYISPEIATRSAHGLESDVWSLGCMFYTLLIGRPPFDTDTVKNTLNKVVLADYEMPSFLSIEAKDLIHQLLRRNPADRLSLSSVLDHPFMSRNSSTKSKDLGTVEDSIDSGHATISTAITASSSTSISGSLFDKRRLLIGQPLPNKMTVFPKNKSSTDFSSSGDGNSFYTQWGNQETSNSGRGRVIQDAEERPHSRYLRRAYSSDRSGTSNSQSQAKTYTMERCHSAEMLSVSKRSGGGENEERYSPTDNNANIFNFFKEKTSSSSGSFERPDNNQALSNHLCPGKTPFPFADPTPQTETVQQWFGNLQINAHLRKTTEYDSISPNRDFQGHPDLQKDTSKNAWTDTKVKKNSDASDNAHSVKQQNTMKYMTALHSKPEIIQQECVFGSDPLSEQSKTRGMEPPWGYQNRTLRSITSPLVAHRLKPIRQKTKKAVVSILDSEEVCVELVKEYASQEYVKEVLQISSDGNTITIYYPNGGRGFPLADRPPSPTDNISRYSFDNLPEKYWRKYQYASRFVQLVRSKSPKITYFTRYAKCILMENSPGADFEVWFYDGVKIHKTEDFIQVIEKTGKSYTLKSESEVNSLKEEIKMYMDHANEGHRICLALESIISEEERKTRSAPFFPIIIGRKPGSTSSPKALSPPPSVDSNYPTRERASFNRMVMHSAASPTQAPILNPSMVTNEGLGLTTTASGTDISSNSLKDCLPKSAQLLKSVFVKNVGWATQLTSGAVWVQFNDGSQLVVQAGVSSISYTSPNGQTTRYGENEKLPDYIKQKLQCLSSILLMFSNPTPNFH
Procedure, shortened: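 KinomeSCAN competitive binding panel of 100 kinases; compounds tested at 1 µM in duplicate; read-out is percent […] control.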

[9] = biological target: Epidermal growth factor receptor (Homo sapiens) (UniProt P00533); test: Inhibition of EGFR (unknown origin) at 1 uM relative to control; values are per cent of control
[10] = biological target: T2, Dual specificity mitogen-activated protein kinase kinase 5 (Homo sapiens) (UniProt Q13163); test: Inhibition of MEK5 (unknown origin) at 1 uM relative to control; values are per cent of control
T2 sequence (whole entry): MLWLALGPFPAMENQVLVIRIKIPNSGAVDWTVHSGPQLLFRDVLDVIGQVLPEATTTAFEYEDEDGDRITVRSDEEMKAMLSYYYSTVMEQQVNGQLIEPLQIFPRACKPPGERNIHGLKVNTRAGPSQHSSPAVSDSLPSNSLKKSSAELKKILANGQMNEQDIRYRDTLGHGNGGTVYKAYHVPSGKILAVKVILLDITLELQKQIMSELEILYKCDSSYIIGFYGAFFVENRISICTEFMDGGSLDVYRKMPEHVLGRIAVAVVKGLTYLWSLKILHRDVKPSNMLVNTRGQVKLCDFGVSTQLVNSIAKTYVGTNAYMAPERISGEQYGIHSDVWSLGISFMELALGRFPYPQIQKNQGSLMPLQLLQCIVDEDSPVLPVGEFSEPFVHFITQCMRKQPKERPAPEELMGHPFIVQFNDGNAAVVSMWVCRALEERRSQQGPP

Insulin receptor (Homo sapiens), sequence (P06213 28-758 limits assumed): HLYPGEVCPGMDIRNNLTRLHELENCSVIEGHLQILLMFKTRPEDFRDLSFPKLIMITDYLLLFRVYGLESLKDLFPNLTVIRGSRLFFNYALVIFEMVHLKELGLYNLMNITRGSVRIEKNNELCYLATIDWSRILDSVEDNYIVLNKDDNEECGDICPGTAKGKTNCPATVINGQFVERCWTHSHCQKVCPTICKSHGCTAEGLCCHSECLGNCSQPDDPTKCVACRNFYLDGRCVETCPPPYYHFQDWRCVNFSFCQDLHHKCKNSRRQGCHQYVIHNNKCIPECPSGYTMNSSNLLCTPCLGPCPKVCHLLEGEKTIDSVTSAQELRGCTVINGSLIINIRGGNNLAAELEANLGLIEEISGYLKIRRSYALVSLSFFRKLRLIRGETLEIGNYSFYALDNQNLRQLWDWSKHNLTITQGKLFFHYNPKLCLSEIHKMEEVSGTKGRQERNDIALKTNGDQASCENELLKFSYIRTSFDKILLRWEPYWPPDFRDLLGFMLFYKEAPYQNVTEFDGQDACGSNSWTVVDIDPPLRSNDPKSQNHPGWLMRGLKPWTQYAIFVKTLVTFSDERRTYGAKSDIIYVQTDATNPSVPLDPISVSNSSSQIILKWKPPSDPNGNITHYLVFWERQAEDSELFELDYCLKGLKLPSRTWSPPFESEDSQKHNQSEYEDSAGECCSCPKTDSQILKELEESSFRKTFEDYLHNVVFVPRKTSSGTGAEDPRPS
Insulin receptor (Homo sapiens), sequence (P06213 763-1382 limits assumed): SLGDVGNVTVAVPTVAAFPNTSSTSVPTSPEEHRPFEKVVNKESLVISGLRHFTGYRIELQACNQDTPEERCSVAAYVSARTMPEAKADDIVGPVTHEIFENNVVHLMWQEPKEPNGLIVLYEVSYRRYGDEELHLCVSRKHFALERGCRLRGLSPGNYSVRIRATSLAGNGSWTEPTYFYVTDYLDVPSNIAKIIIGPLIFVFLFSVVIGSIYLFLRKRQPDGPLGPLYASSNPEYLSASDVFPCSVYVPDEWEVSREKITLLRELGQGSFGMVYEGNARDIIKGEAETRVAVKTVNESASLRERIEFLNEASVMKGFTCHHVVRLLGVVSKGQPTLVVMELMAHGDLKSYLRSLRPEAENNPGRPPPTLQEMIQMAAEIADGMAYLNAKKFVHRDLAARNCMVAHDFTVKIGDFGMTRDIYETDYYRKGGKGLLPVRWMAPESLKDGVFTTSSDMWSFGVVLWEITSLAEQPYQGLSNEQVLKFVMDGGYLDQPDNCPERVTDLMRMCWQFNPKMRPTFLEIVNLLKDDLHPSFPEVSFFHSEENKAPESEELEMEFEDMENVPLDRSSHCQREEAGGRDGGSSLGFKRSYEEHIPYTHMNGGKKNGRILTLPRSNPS
Epidermal growth factor receptor (Homo sapiens), sequence (P00533 whole entry): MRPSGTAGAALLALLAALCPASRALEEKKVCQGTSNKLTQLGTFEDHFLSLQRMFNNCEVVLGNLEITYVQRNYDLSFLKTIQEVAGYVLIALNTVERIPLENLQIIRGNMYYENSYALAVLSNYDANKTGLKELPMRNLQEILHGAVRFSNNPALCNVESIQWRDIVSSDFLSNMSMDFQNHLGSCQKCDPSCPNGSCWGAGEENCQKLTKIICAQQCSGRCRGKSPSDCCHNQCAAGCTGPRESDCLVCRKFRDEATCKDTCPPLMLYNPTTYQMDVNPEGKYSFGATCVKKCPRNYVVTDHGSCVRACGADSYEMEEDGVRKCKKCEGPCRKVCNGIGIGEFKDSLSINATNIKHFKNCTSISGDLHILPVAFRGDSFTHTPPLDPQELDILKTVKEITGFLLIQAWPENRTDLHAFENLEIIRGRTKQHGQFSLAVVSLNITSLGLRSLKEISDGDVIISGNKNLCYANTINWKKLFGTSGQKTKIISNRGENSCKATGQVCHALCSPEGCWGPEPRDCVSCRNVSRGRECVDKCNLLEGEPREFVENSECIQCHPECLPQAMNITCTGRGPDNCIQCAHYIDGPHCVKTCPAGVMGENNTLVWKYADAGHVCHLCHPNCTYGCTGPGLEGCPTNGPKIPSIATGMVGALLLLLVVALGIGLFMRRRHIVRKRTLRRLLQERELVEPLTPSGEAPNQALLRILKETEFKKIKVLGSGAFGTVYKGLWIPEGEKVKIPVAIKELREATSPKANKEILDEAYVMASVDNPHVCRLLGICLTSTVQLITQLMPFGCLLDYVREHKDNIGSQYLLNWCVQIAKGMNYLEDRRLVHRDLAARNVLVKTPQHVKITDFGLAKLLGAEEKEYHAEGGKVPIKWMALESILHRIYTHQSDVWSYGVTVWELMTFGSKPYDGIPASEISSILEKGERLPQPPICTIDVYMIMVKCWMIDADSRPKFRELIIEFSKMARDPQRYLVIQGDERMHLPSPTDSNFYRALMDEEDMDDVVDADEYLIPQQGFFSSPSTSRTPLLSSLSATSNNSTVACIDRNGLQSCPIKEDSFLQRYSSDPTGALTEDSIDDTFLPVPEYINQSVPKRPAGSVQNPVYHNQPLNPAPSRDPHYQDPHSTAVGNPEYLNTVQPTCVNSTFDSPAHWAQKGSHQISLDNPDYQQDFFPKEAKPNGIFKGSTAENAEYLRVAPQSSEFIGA
Mitogen-activated protein kinase kinase kinase kinase 4 (Homo sapiens), sequence (O95819 2-1239 limits assumed): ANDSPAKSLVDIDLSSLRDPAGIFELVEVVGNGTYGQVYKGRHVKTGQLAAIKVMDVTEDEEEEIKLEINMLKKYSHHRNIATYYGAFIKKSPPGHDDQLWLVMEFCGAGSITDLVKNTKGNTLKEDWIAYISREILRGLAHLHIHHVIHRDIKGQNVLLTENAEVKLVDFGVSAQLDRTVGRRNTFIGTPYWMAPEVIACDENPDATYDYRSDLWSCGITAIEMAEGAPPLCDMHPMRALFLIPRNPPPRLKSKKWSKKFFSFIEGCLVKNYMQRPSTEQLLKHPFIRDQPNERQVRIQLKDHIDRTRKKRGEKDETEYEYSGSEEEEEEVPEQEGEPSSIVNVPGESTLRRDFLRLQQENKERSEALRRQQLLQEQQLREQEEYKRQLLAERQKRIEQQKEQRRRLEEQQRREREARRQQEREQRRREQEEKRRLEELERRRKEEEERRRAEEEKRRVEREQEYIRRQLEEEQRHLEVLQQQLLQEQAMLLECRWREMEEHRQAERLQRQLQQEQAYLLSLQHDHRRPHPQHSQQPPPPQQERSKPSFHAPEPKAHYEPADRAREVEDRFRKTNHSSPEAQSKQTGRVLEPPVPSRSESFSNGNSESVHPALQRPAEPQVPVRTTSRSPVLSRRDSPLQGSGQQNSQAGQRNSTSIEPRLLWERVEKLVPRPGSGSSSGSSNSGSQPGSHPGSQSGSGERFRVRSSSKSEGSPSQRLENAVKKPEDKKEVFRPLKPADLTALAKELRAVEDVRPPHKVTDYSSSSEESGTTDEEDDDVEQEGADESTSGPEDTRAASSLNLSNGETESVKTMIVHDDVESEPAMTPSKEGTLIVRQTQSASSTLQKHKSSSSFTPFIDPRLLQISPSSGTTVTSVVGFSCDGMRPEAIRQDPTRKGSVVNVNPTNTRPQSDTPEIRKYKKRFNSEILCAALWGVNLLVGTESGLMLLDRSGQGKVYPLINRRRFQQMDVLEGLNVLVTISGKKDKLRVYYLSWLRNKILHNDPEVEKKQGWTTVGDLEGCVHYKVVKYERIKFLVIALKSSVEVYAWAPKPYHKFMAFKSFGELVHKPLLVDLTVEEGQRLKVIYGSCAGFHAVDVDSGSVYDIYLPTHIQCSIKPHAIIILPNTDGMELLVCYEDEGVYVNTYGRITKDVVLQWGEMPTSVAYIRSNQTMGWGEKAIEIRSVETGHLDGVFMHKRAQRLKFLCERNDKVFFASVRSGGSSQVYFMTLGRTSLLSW
Ephrin type-A receptor 4 (Homo sapiens), sequence (P54764 whole entry): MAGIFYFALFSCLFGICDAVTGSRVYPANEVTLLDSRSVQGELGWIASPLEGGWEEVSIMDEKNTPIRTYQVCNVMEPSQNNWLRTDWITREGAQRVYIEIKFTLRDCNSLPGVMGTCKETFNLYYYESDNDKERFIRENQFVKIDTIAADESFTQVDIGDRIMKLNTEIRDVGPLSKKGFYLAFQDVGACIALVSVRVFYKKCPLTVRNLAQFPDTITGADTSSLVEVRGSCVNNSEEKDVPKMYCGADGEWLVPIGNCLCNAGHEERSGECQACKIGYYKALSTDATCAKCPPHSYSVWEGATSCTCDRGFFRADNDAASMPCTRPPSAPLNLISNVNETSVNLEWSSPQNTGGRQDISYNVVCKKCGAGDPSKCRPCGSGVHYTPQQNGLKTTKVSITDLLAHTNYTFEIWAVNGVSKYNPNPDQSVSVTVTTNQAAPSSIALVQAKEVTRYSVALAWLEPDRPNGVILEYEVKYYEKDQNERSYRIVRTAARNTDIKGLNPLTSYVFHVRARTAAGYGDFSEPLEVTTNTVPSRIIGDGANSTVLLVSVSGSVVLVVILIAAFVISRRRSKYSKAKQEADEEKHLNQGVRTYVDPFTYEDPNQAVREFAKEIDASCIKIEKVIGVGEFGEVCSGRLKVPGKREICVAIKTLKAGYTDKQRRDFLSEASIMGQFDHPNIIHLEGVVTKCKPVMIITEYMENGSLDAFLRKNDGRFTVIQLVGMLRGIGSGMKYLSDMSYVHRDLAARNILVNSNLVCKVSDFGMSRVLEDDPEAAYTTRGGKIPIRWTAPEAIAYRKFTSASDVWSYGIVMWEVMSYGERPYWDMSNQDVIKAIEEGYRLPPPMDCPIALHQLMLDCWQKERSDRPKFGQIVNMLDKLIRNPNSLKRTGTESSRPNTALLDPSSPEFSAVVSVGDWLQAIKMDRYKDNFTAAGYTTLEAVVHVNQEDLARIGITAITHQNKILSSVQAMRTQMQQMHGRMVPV

Row | residual activity [1] [%] | residual activity [2] [%] | residual activity [3] [%] | residual activity [4] [%] | residual activity [5] [%] | residual activity [6] [%] | IC50 [7] [µM] | residual binding, % of control [8] [%] | residual activity [9] [%] | residual activity [10] [%] | SMILES
1 | 92 | 80 | 81 | 58 | 100 | 100 | > 125 | 100 | 78 | 83 | CCOC(=O)c1sc(-c2ccncc2)nc1O
2 | 82 | 89 | 100 | 100 | 98 | 84 | 10.6 | 100 | 81 | 80 | COc1ccc(-c2nc(-c3ccnc(N)n3)sc2C(N)=O)c(Cl)c1

Row | SMILES | residual activity [1] [%] | residual activity [2] [%] | residual activity [3] [%] | residual activity [4] [%] | residual activity [5] [%] | residual activity [6] [%] | IC50 [7] [µM] | residual binding, % of control [8] [%] | residual activity [9] [%] | residual activity [10] [%]
3 | NC(=O)c1sc(-c2ccnc(N)n2)nc1-c1ccc(Cl)cc1Cl | 78 | 72 | 64 | 72 | 100 | 100 | 1.82 | 92 | 100 | 79
